Test results as given in ChEMBL document CHEMBL2177084, “Discovery of salermide-related sirtuin inhibitors: binding mode studies and antiproliferative effects in cancer cells including cancer stem cells” (J Med Chem, 2012).
Activity calls are given as the source filed them. No cut-off for these calls is given here.

Experiments:
[1] = system: U-937; test: Cell cycle arrest in human U937 cells at 25 uM after 40 hrs by flow cytometry; type: functional, cell-based
[2] = Cytotoxicity against human CRO cells at 50 uM after 72 hrs by celltiter-glo luminescent assay; type: functional
Method in brief: (§1)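 Patient-derived CSC spheroids were dissociated, plated at 2000–3000 viable cells, and held 24 h at 37 °C in 5% CO2. They were then treated 72 h with eight 1:3 serial dilutions (0.023–50 μM), with 0.1% DMSO as control, in triplicate. Viability was read by CellTiter-Glo luminescence relative to DMSO, and CC50 was obtained by 4-parameter logistic fit (mean of three experiments).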

[3] = (§2) Cytotoxicity against human CRC 1.1 cells at 50 uM after 72 hrs by celltiter-glo luminescent assay; type: functional; method in brief: as §1
[4] = Cytotoxicity against human 30PT cells after 72 hrs by celltiter-glo luminescent assay; type: functional; method in brief: as §1
[5] = system: U-937; test: Granulocytic differentiation in human U937 cells assessed as increase of CD11c cells at 25 uM after 40 hrs by FACS analysis relative to control; type: functional
Method in brief: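 U937 cells treated 40 h at 25 μM, then stained with PE-conjugated anti-CD11c (PE mouse IgG1 as isotype control) for 30 min at 4 °C in the dark. Cells were washed in PBS and taken up in PBS with 0.25 μg/mL propidium iodide. Differentiation = CD11c-positive cells minus PI-positive dead cells, by FACS.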

[6] = system: U-937; test: Induction of apoptosis in human U937 cells after 45 hrs by flow cytometry; type: functional; set-up: concentration or dose not given beside the values
Method in brief: (§3)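 Apoptosis was taken as the pre-G1 peak after propidium iodide staining in hypotonic citrate/Triton buffer (30 min, dark) and flow cytometry. Triplicate experiments.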

[7] = system: U-937; test: Induction of apoptosis in human U937 cells at 50 uM after 45 hrs by flow cytometry; type: functional, cell-based; method in brief: as §3
[8] = system: U-937; test: Induction of apoptosis in human U937 cells at 5 uM after 45 hrs by flow cytometry; type: functional, cell-based; method in brief: as §3
[9] = system: U-937; test: Cell cycle arrest in human U937 cells assessed as accumulation at G1 phase at 25 uM after 40 hrs by flow cytometry; type: functional, cell-based
[10] = target: T1, NAD-dependent protein deacetylase sirtuin-1 (Homo sapiens) (UniProt Q96EB6); test: Inhibition of human N-terminal GST-tagged SIRT1 expressed in Escherichia coli using Arg-His- Lys-Lys(Ac) as substrate after 1 hr by Fluor de Lys fluorescence based assay
T1 sequence (whole entry): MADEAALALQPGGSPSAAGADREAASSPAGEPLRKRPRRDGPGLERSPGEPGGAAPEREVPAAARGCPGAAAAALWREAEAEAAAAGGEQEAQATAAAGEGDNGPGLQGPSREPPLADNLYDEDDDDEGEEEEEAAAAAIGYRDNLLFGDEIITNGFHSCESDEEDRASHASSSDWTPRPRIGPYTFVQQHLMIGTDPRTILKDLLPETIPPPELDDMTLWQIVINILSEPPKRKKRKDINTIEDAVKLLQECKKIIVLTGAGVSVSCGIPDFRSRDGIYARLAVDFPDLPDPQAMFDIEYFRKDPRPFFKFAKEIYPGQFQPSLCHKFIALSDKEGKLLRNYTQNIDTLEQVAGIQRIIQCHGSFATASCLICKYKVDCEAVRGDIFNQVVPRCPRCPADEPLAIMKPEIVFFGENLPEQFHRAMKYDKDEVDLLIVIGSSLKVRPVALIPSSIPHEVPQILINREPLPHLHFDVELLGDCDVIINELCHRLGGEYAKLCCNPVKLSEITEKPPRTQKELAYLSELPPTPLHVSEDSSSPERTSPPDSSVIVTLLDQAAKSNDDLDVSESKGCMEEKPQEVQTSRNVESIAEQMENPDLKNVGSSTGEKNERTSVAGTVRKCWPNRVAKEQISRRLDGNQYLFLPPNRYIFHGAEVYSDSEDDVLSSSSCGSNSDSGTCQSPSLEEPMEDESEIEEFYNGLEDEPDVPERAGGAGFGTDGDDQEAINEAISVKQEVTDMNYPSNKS
Method in brief: (§4)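 Recombinant full-length human sirtuin expressed in E. coli was incubated 1 h at 37 °C with p53-derived AMC-conjugated acetyl-peptide (SIRT1: Arg-His-Lys-Lys(Ac); SIRT2: Gln-Pro-Lys-Lys(Ac); […]) and NAD+ ([…]). The reaction was stopped and developed with developer containing 2 mM nicotinamide, and fluorescence read at ex 360/em 460 nm. Compound fluorescence was subtracted using an enzyme-free counter assay. Triplicate.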

[11] = system: MOLT-4; test: Antiproliferative activity against human MOLT4 cells at 25 uM after 24 to 72 hrs by MTT assay; type: functional, cell-based
Method in brief: (§5)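 Cells exposed to compound for 24, 48 and 72 h; growth inhibition read by MTT and expressed as percentage antiproliferative activity.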

[12] = system: MDA-MB-231; test: Antiproliferative activity against human MDA-MB-231 cells at 50 uM after 24 to 72 hrs by MTT assay; type: functional, cell-based; method in brief: as §5
[13] = Cytotoxicity against human CRO cells after 72 hrs by celltiter-glo luminescent assay; type: functional; method in brief: as §1
[14] = Cytotoxicity against human 30P cells after 72 hrs by celltiter-glo luminescent assay; type: functional; method in brief: as §1
[15] = system: MOLT-4; test: Antiproliferative activity against human MOLT4 cells at 50 uM after 24 to 72 hrs by MTT assay; type: functional, cell-based; method in brief: as §5
[16] = system: RKO; test: Antiproliferative activity against human RKO cells at 50 uM after 24 to 72 hrs by MTT assay; type: functional, cell-based; method in brief: as §5
[17] = Cytotoxicity against human CRC 1.1 cells after 72 hrs by celltiter-glo luminescent assay; type: functional; method in brief: as §1
[18] = system: MOLT-4; test: Antiproliferative activity against human MOLT4 cells at 100 uM after 24 to 72 hrs by MTT assay; type: functional, cell-based; method in brief: as §5
[19] = system: RKO; test: Antiproliferative activity against human RKO cells at 25 uM after 24 to 72 hrs by MTT assay; type: functional, cell-based; method in brief: as §5
[20] = system: MDA-MB-231; test: Antiproliferative activity against human MDA-MB-231 cells at 25 uM after 24 to 72 hrs by MTT assay; type: functional, cell-based; method in brief: as §5
[21] = system: MOLT-4; test: Antiproliferative activity against human MOLT4 cells at 100 uM by MTT assay; type: functional, cell-based; details: TDE = time-dependent effect; method in brief: as §5
[22] = target: T2, NAD-dependent protein deacetylase sirtuin-2 (Homo sapiens, UniProt Q8IXJ6); test: Inhibition of human SIRT2 expressed in Escherichia coli using Gln-Pro-Lys-Lys(Ac) as substrate after 1 hr by Fluor de Lys fluorescence based assay; method in brief: as §4
T2 sequence (Q8IXJ6 whole entry): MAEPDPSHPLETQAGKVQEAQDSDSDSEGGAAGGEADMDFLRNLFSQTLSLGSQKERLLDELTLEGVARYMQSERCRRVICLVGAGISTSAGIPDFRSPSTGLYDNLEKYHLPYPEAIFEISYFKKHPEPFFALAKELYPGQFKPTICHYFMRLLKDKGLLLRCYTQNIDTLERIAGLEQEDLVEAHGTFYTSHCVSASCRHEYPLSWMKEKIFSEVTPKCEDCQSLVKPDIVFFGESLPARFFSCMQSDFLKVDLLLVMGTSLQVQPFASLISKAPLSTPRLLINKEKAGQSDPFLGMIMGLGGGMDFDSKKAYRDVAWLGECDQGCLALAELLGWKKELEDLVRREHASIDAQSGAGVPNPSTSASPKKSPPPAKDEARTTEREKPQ

[23] = Cytotoxicity against human 30P cells at 50 uM after 72 hrs by celltiter-glo luminescent assay; type: functional; method in brief: as §1
[24] = species on record: Homo sapiens; test: as §2; type: functional; method in brief: as §1
[25] = Cytotoxicity against human 30PT cells at 50 uM after 72 hrs by celltiter-glo luminescent assay; type: functional; method in brief: as §1
[26] = in the assay text read “40 hrs” for “45 hrs”
[27] = in the assay text read “after 40 hrs” for “after 45 hrs”

Structure (SMILES) | CC50 [4] [µM] | Activity [7] | Activity [8] | inhibition [10] | Activity [6, 27] [%] | Activity [11] | CC50 [13] [µM] | CC50 [14] [µM] | CC50 [17] [µM] | Activity [18] | other results
N#C/C(=C\c1ccc(-c2cc(Cl)ccc2Cl)o1)C(=O)Nc1cccc2ncccc12 | 9.6 | – | – | – | – | – | – | – | – | – | Activity [1]: inactive; inhibition at 50 µM [2]: 50%; inhibition at 50 µM [3]: 50%; Activity [5]: inactive; Activity [6, 26]: inactive
CC(CS(=O)(=O)c1cccc(/N=C/c2c(O)ccc3ccccc23)c1)c1ccccc1 (stereo not given) | – | Active | inactive | – | – | – | – | – | – | – | –
CC(NC(=O)c1cccc(/N=C/c2c(O)ccc3ccccc23)c1)c1ccccc1 (stereo not given) | – | Active | inactive | Active | 47 | – | – | – | – | – | Activity [9]: Active
CC(CSc1cccc(/N=C/c2c(O)ccc3ccccc23)c1)c1ccccc1 (stereo not given) | 15.6 | Active | inactive | – | – | Active | 14.5 | 15.5 | 20 | – | Activity [12]: Active; Activity [15]: Active; Activity [16]: Active
CC(NS(=O)(=O)c1ccc(/N=C/c2c(O)ccc3ccccc23)cc1)c1ccccc1 (stereo not given) | – | Active | inactive | – | – | – | – | – | – | Active | –
CC(C(=O)Nc1cccc(/N=C/c2c(O)ccc3ccccc23)c1)c1ccccc1 (stereo not given) [SALERMIDE] | 36.5 | Active | inactive | – | 70 | Active | 6.7 | 41 | 9.7 | Active | Activity [19]: Active; Activity [12]: Active; Activity [9]: Active; Activity [20]: Active; Activity [21]: tde; Activity [15]: Active; Activity [16]: Active
CC(CS(=O)(=O)c1ccccc1/N=C/c1c(O)ccc2ccccc12)c1ccccc1 (stereo not given) | 15.3 | Active | inactive | – | – | Active | 15.7 | 17.4 | 19.5 | – | IC50 [22]: 24.2 µM
CC(NS(=O)(=O)c1ccccc1/N=C/c1c(O)ccc2ccccc12)c1ccccc1 (stereo not given) | – | Active | inactive | Active | – | – | – | – | – | Active | –
CC(NC(=O)c1ccccc1/N=C/c1c(O)ccc2ccccc12)c1ccccc1 (stereo not given) [SIRTINOL] | – | Active | inactive | Active | 47 | – | – | – | – | – | –
NC(=O)C1CCCc2c1[nH]c1ccc(Cl)cc21 (stereo not given) | – | – | – | – | – | – | – | – | – | – | Activity [1]: inactive; inhibition at 50 µM [23]: 10%; inhibition at 50 µM [2]: 20%; inhibition [24]: inactive; inhibition at 50 µM [25]: 20%; Activity [5]: inactive; Activity [6, 26]: inactive
